Activity calls are given as the source filed them. The rule behind the calls is not given here.
Columns and labels:
[1] = system: MCF7; assay: Induction of apoptosis in human MCF7 cells assessed as late apoptotic cells at 1 uM after 24 hrs by annexin V-FITC/propidium iodide staining-based flow cytometric analysis (reference value: 0.84%); format: functional
[2] = Cytotoxicity against human MCF7/ADR cells assessed as growth inhibition after 96 hrs by SRB assay; format: functional, cell-based; settings: NCI/ADR-RES
Procedure, shortened: (§1)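 SRB viability assay. Cells are seeded for 24 h, then exposed for 96 h to a concentration series from 20 mM DMSO stocks, with a DMSO control. Cells are fixed in 50% TCA (2 h, 4 °C), stained with 0.4% SRB for 10 min and washed with 1% acetic acid. Bound dye is dissolved in 10 mM Tris base and read at 515 nm. IC50 is averaged from at least 3 independent experiments. SI is IC50 in HAF divided by IC50 in the cancer line.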

[3] = system: NCI/ADR-RES; assay: Induction of apoptosis in human MCF7/ADR cells assessed as late apoptotic cells at 1 uM after 24 hrs by annexin V-FITC/propidium iodide staining-based flow cytometric analysis (reference value: 1.48%); format: functional
[4] = system: NCI/ADR-RES; assay: Induction of apoptosis in human MCF7/ADR cells assessed as early apoptotic cells at 1 uM after 24 hrs by annexin V-FITC/propidium iodide staining-based flow cytometric analysis (reference value: 0.67%); format: functional
[5] = system: MCF7; assay: Cytotoxicity against human MCF7 cells assessed as growth inhibition after 96 hrs by SRB assay; format: functional, cell-based; settings: MCF7, 96 h; procedure, shortened: as §1
[6] = system: MCF7; assay: Induction of apoptosis in human MCF7 cells assessed as early apoptotic cells at 1 uM after 24 hrs by annexin V-FITC/propidium iodide staining-based flow cytometric analysis (reference value: 0.74%); format: functional
[7] = Cytotoxicity against HAF assessed as growth inhibition after 96 hrs by SRB assay; settings: Homo sapiens; procedure, shortened: as §1
[8] = system: 4T1; assay: Cytotoxicity against mouse 4T1 cells assessed as growth inhibition after 96 hrs by SRB assay; format: functional, cell-based; settings: 4T1, 96 h; procedure, shortened: as §1
[9] = system: MDA-MB-231; assay: Induction of apoptosis in human MDA-MB-231 cells assessed as late apoptotic cells at 80 uM after 24 hrs by annexin V-FITC/propidium iodide staining-based flow cytometric analysis (reference value: 2.4%)
[10] = system: T47D; assay: Cytotoxicity against human T47D cells assessed as growth inhibition after 96 hrs by SRB assay; format: functional, cell-based; procedure, shortened: as §1
[11] = Cytotoxicity against human PC3 cells assessed as growth inhibition after 96 hrs by SRB assay; format: functional, cell-based; settings: PC-3, 96 h; procedure, shortened: as §1
[12] = system: PC-3; assay: Selectivity index, ratio of IC50 for HAF to IC50 for human PC3 cells; procedure, shortened: as §1
[13] = system: T47D; assay: Selectivity index, ratio of IC50 for HAF to IC50 for human T47D cells; procedure, shortened: as §1
[14] = Cytotoxicity against human HCT116 cells assessed as growth inhibition after 96 hrs by SRB assay; format: functional, cell-based; settings: HCT-116, 96 h; procedure, shortened: as §1
[15] = system: MCF7; assay: Selectivity index, ratio of IC50 for HAF to IC50 for human MCF7 cells; procedure, shortened: as §1
[16] = system: MCF7; assay: Induction of apoptosis in human MCF7 cells assessed as late apoptotic cells at 80 uM after 24 hrs by annexin V-FITC/propidium iodide staining-based flow cytometric analysis (reference value: 0.84%); format: functional
[17] = system: MDA-MB-231; assay: Antimetastatic activity against human MDA-MB-231 cells at 10 to 50 uM after 12 hrs by transwell assay relative to control; format: functional, cell-based
Procedure, shortened: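 Transwell migration: 8 × 10^4 MDA-MB-231 cells in serum-free medium in the upper chamber, with 10% FBS medium below. Compound added to both chambers, then 12 h migration. Non-migrated cells swabbed off. Migrated cells fixed in 4% paraformaldehyde for 30 min, stained with 0.1% crystal violet for 5 min, and counted in 5 random fields. Inhibition normalized to untreated control migration.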

[18] = system: DU-145; assay: Cytotoxicity against human DU145 cells assessed as growth inhibition after 96 hrs by SRB assay; format: functional, cell-based; settings: DU-145, 96 h; procedure, shortened: as §1
[19] = Selectivity index, ratio of IC50 for HAF to IC50 for human MDA-MB-231 cells; procedure, shortened: as §1
[20] = system: MDA-MB-231; assay: Induction of apoptosis in human MDA-MB-231 cells assessed as early apoptotic cells at 80 uM after 24 hrs by annexin V-FITC/propidium iodide staining-based flow cytometric analysis (reference value: 0.59%)
[21] = system: HCT-116; assay: Selectivity index, ratio of IC50 for HAF to IC50 for human HCT116 cells; procedure, shortened: as §1
[22] = system: DU-145; assay: Selectivity index, ratio of IC50 for HAF to IC50 for human DU145 cells; procedure, shortened: as §1
[23] = system: HT-29; assay: Cytotoxicity against human HT-29 cells assessed as growth inhibition after 96 hrs by SRB assay; format: functional, cell-based; settings: HT-29, 96 h; procedure, shortened: as §1
[24] = system: NCI/ADR-RES; assay: Induction of apoptosis in human MCF7/ADR cells assessed as early apoptotic cells at 80 uM after 24 hrs by annexin V-FITC/propidium iodide staining-based flow cytometric analysis (reference value: 0.67%); format: functional
[25] = system: NCI/ADR-RES; assay: Selectivity index, ratio of IC50 for HAF to IC50 for human MCF7/ADR cells; procedure, shortened: as §1
[26] = system: 4T1; assay: Selectivity index, ratio of IC50 for HAF to IC50 for mouse 4T1 cells; procedure, shortened: as §1
[27] = system: MDA-MB-231; assay: Cytotoxicity against human MDA-MB-231 cells assessed as growth inhibition after 96 hrs by SRB assay; format: functional, cell-based; settings: MDA-MB-231, 96 h; procedure, shortened: as §1
[28] = system: NCI/ADR-RES; assay: Induction of apoptosis in human MCF7/ADR cells assessed as late apoptotic cells at 80 uM after 24 hrs by annexin V-FITC/propidium iodide staining-based flow cytometric analysis (reference value: 1.48%); format: functional
[29] = system: MCF7; assay: Induction of apoptosis in human MCF7 cells assessed as early apoptotic cells at 80 uM after 24 hrs by annexin V-FITC/propidium iodide staining-based flow cytometric analysis (reference value: 0.74%); format: functional
[30] = system: HT-29; assay: Selectivity index, ratio of IC50 for HAF to IC50 for human HT-29 cells; procedure, shortened: as §1
[31] = system: MDA-MB-231; assay: Induction of apoptosis in human MDA-MB-231 cells assessed as late apoptotic cells at 5 uM after 24 hrs by annexin V-FITC/propidium iodide staining-based flow cytometric analysis (reference value: 2.4%); format: functional
[32] = system: MCF7; assay: Induction of apoptosis in human MCF7 cells assessed as late apoptotic cells at 20 uM after 24 hrs by annexin V-FITC/propidium iodide staining-based flow cytometric analysis (reference value: 0.84%); format: functional
[33] = system: MDA-MB-231; assay: Antimetastatic activity against human MDA-MB-231 cells at 2.5 to 10 uM after 12 hrs by transwell assay; format: functional, cell-based
[34] = system: NCI/ADR-RES; assay: Induction of apoptosis in human MCF7/ADR cells assessed as early apoptotic cells at 20 uM after 24 hrs by annexin V-FITC/propidium iodide staining-based flow cytometric analysis (reference value: 0.67%); format: functional
[35] = system: NCI/ADR-RES; assay: Induction of apoptosis in human MCF7/ADR cells assessed as late apoptotic cells at 20 uM after 24 hrs by annexin V-FITC/propidium iodide staining-based flow cytometric analysis (reference value: 1.48%); format: functional
[36] = system: MDA-MB-231; assay: Induction of apoptosis in human MDA-MB-231 cells assessed as early apoptotic cells at 5 uM after 24 hrs by annexin V-FITC/propidium iodide staining-based flow cytometric analysis (reference value: 0.59%); format: functional
[37] = system: MCF7; assay: Induction of apoptosis in human MCF7 cells assessed as early apoptotic cells at 20 uM after 24 hrs by annexin V-FITC/propidium iodide staining-based flow cytometric analysis (reference value: 0.74%); format: functional

## CC(=O)O[C@@]12CO[C@@H]1C[C@H](O)[C@@]1(C)C(=O)[C@H](O)C3=C(C)[C@@H](OC(=O)[C@H](O)[C@@H](NC(=O)OC(C)(C)C)c4ccccc4)C[C@@](O)([C@@H](OC(=O)c4ccccc4)[C@H]21)C3(C)C.O.O.O [DOCETAXEL]
[1]
  Activity: 10.63%
[2]
  IC50: 5.18 µM
[3]
  Activity: 1.58%
[4]
  Activity: 1.38%
[5]
  IC50: 0.005 µM
[6]
  Activity: 5.61%

## C=C(C)[C@@H]1CC[C@]2(C(=O)O)CC[C@]3(C)[C@H](CC[C@@H]4[C@@]5(C)CC[C@H](O)C(C)(C)[C@@H]5CC[C@]43C)[C@@H]12 [BETULINIC ACID]
[7]
  IC50: 34.5 µM
[2]
  IC50: 38.5 µM
[8]
  IC50: 14 µM
[9]
  Activity: 27.58%
[10]
  IC50: 15.6 µM
[11]
  IC50: 27.5 µM
[12]
  Ratio IC50: 1.3
[13]
  Ratio IC50: 2.2
[14]
  IC50: 22.1 µM
[15]
  Ratio IC50: 1.5
[16]
  Activity: 1.3%
[17]
  Activity: Active
[18]
  IC50: 36.2 µM
[19]
  Ratio IC50: 1
[20]
  Activity: 1.94%
[21]
  Ratio IC50: 1.6
[22]
  Ratio IC50: 0.9
[23]
  IC50: 17.3 µM
[24]
  Activity: 4.6%
[5]
  IC50: 22.6 µM
[25]
  Ratio IC50: 0.9
[26]
  Ratio IC50: 2.5
[27]
  IC50: 34.6 µM
[28]
  Activity: 2.64%
[29]
  Activity: 16.58%
[30]
  Ratio IC50: 2

## C=C(C)[C@@H]1CC[C@]2(C(=O)O)CC[C@]3(C)[C@H](CC[C@@H]4[C@@]5(C)CC[C@H](NC(=O)C6CCNCC6)C(C)(C)[C@@H]5CC[C@]43C)[C@@H]12
[7]
  IC50: 4.45 µM
[2]
  IC50: 0.33 µM
[8]
  IC50: 1.77 µM
[10]
  IC50: 1.4 µM
[11]
  IC50: 1.11 µM
[12]
  Ratio IC50: 4
[13]
  Ratio IC50: 3.2
[14]
  IC50: 1.11 µM
[15]
  Ratio IC50: 8.2
[31]
  Activity: 25.87%
[32]
  Activity: 4.15%
[18]
  IC50: 2.45 µM
[19]
  Ratio IC50: 4.4
[21]
  Ratio IC50: 4
[22]
  Ratio IC50: 1.8
[23]
  IC50: 0.97 µM
[33]
  Activity: Active
[5]
  IC50: 0.54 µM
[25]
  Ratio IC50: 13.5
[34]
  Activity: 12.81%
[26]
  Ratio IC50: 2.5
[27]
  IC50: 1.01 µM
[35]
  Activity: 6.35%
[36]
  Activity: 5.56%
[37]
  Activity: 16.17%
[30]
  Ratio IC50: 4.6
